Source: PubChem BioAssay (Broad Institute)
Pf Dd2 growth – blocks growth of Plasmodium falciparum Dd2 parasites; P. falciparum Dd2 growth, SYBR Green, 72 h; hits give low values; actives 2.3% (n = 94,000); activity change, % at 10 µM; in the data active means activity change below about -80%
GASC1 inh – KDM4C (human) demethylase inhibition | Q9H3R0 | GST-KDM4C 2-372, H3K9me3 peptide, LANCE TR-FRET | inhibition, % at 12.5 µM | actives 0.15% (n = 96,000) | AID 720574;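 active means mean replicate inhibition above about 25%, with at least 55% of replicates also reaching it, limit read from the data, passing the limit was not always enough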
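Assay system: GST-GASC-1 enzyme fragment 2-372 | Amount: 10 nM enzyme | Medium: HEPES buffer, pH 7.5, plus ascorbate | Reagent: H3K9me3 peptide substrate, Fe(II), 2-oxoglutarate | Doses: Single-point compound screen | Incubation: 30 min demethylation and 1 h detection at room temperature | Measured by: LANCE TR-FRET, excitation 340 nm, emissions 618 and 671 nm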
IDH1 mut inh – IDH1 R132H (human) inhibition | O75874 | IDH1 R132H reductase, diaphorase/resazurin fluorescence, 60 min | inhibition, % at 10 µM | actives 0.18% (n = 70,000) | AID 624101; in the data active means inhibition above about 34%;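 further: 0% = DMSO and 100% = no enzyme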
Target sequence (O75874 whole entry R132H): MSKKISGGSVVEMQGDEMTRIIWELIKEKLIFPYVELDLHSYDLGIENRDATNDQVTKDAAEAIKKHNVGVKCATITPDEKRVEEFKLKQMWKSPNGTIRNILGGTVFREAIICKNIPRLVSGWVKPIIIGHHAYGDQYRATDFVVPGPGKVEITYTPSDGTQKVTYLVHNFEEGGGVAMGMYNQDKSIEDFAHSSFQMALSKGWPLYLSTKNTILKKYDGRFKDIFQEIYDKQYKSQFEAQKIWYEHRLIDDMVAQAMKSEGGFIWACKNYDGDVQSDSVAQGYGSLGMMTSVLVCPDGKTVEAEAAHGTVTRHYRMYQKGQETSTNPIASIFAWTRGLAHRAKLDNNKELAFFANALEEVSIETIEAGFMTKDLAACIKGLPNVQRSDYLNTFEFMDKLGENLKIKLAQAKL
Tcruzi prolif – inhibitors of T. cruzi proliferation; T. cruzi beta-gal in NIH3T3, GalScreen luminescence, 90 h; inhibition, % at 8.34 µM; actives 5.9% (n = 77,000); AID 624255;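 active means mean inhibition above about 93%, with at least 55% of replicates each passing it, limit read from the data, passing the limit was not always enough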
An asterisk follows results filed as active; x = no result shown. Most compounds without a hit are left out; they make up all but 5.8% or so of the library.

SMILES | Pf Dd2 growth | GASC1 inh | IDH1 mut inh | Tcruzi prolif
C[C@@H]1CCCCO[C@@H](CN(C)Cc2ccc(Cl)c(Cl)c2)[C@H](C)CN([C@H](C)CO)C(=O)c2cc(NC(=O)Nc3ccc(C(F)(F)F)cc3)ccc2O1 | -86* | 12 | 0 | 51
CS(=O)(=O)N(CC(=O)Nc1ccc(F)cc1)c1ccccc1 | x | x | 0 | x
OC[C@@H]1Nc2ccc(C#Cc3cccc(F)c3)cc2[C@H]2NCC[C@@H]12 | -88* | -1 | x | x
Cc1ccc(S(=O)(=O)N(C)C[C@H]2OCCCC[C@@H](C)Oc3ccc(NC(=O)C4CCCCC4)cc3C(=O)N([C@H](C)CO)C[C@H]2C)cc1 | -71 | 0 | x | 47
Cc1ccccc1-c1nnc(SCC(=O)Nc2ccc3c(c2)OCCO3)n1C | x | x | 0 | x
O=C(C1CCOCC1)N1C[C@H]2[C@@H](c3ccccc31)[C@H](CO)N2C(=O)Cc1ccccc1 | -4 | 29* | x | 52
NC(=O)COc1ccc(Br)cc1C1C2=C(CCCC2=O)NC2=C1C(=O)CCC2 | x | x | -1 | x
COc1ccc(NC(=O)Nc2ccc3c(c2)C(=O)N([C@@H](C)CO)C[C@H](C)[C@H](CN(C)C(=O)Nc2ccc4c(c2)OCO4)OCCCC[C@@H](C)O3)cc1 | -82* | 0 | x | 44
CC1CCCCN1Cc1nc(N)nc(Nc2ccc3c(c2)OCCO3)n1 (stereo unspecified) | x | x | 0 | x
COc1ccc(S(=O)(=O)Nc2cccc3c2O[C@H](CN(C)Cc2ccc(-c4ccccc4)cc2)[C@@H](C)CN([C@H](C)CO)C3=O)cc1 | -91* | 0 | x | x
COc1ccc2c3c([nH]c2c1)[C@@H](CO)N(CC1CC1)CC31CN(C(=O)c2ccccc2)C1 | -85* | 0 | x | x
CCCN(C)C[C@H]1OCCCC[C@H](C)Oc2ccc(NC(=O)c3ccncc3)cc2C(=O)N([C@H](C)CO)C[C@H]1C | -86* | 0 | x | -2
C[C@@H]1CCCCO[C@H](CN(C)C(=O)Nc2ccc(F)cc2)[C@@H](C)CN([C@@H](C)CO)C(=O)c2cc(NS(=O)(=O)c3ccc(Cl)cc3)ccc2O1 | -87* | 0 | x | x
COc1ccccc1-c1ccc2c(c1)O[C@H](CN(C)C(=O)c1ccncc1)[C@H](C)CN([C@H](C)CO)S2(=O)=O | 4 | 2 | 2 | 55
Cn1c(CSc2ccnc3cc(Cl)ccc23)nnc1SCC(=O)c1ccc(Cl)s1 | x | x | 0 | x
C/C=C1\[C@H](O[C@@H]2O[C@H](CO)[C@@H](O)[C@H](O)[C@H]2O)OC=C(C(=O)OC)[C@H]1CC(=O)OC[C@H]1O[C@@H](OCCc2ccc(O)cc2)[C@H](O)[C@@H](O)[C@@H]1OC(=O)C[C@@H]1C(C(=O)OC)=CO[C@@H](O[C@@H]2O[C@H](CO)[C@@H](O)[C@H](O)[C@H]2O)/C1=C\C | x | x | -1 | x
Cc1ccc2c(C)c(C(=O)Nc3ccc(S(=O)(=O)Nc4ncccn4)cc3)oc2c1 | x | x | 0 | x
CC(C)C(NCCC(O)c1ccc(Br)cc1)C(=O)O (stereo unspecified) | x | x | 0 | x
CCCC#Cc1ccc2c(c1)[C@@H]1[C@@H](CCN1S(=O)(=O)c1ccccc1C)[C@@H](CO)N2 | -84* | -1 | x | x
OC[C@H]1[C@@H](c2ccc(C#CC3(O)CCCC3)cc2)[C@@H]2CN(Cc3cncnc3)CCCCN12 | 4 | 0 | x | 22
O=C(Cn1c(S(=O)(=O)Cc2ccccc2)nc2ccccc21)N1CCOCC1 | x | x | 0 | x
Cc1cccc(S(=O)(=O)N2CCCCN3[C@H](CO)[C@H](c4ccc(C#C[C@H](C)O)cc4)[C@@H]3C2)c1 | -30 | -1 | x | 74
CC(C)CC#Cc1ccc2c(c1)O[C@H](CN(C)Cc1cncnc1)[C@H](C)CN([C@H](C)CO)S2(=O)=O | -4 | 0 | -1 | 22
COc1ccc2c3c([nH]c2c1)[C@@H](CO)N(C(=O)Nc1ccc(F)cc1)CC31CCN(Cc2cc(-c3ccccc3)on2)CC1 | -83* | 0 | x | x
CCCC#Cc1ccc2c(c1)O[C@@H](CN(C)C(=O)NCCC)[C@@H](C)CN([C@H](C)CO)S2(=O)=O | -40 | 0 | -1 | 40
SMILES | Pf Dd2 growth | GASC1 inh | IDH1 mut inh | Tcruzi prolif
CCS(=O)(=O)N1CCC2(CC1)CN(S(=O)(=O)c1ccc(C)cc1)[C@@H](CO)c1[nH]c3cc(OC)ccc3c12 | -90* | -4 | x | x
C[C@H]1CN([C@@H](C)CO)C(=O)c2cccc(NS(C)(=O)=O)c2O[C@@H]1CN(C)Cc1ccc(-c2ccccc2)cc1 | -84* | 0 | x | 55
C[C@H]1CCCCO[C@H](CN(C)CC2CC2)[C@@H](C)CN([C@@H](C)CO)C(=O)c2cc(NC(=O)Nc3ccc4c(c3)OCO4)ccc2O1 | -90* | 0 | x | 33
O=[N+]([O-])c1ccc(NCCNCCO)cc1 | x | x | 0 | x
COc1ccc(C#Cc2cnc3c(c2)C(=O)N([C@@H](C)CO)C[C@H](C)[C@H](CN(C)C(=O)c2ccccc2F)O3)cc1 | -82* | -1 | 0 | 27
COc1ccc(-c2nnc(SCC(=O)Nc3ccc(C)cc3C)n2-c2ccccc2)cc1OC | x | x | 0 | x
C[C@@H]1CN([C@@H](C)CO)C(=O)c2cccc(NC(=O)Nc3ccccc3)c2O[C@H]1CN(C)Cc1ccc(C(=O)Nc2ccccc2N)cc1 | -87* | -2 | 0 | 89
Cc1nc(CSc2nc3sc(C)c(C)c3c(=O)n2-c2ccccc2)cs1 | x | x | 1 | x
CO[C@H]1CN(C)C(=O)c2ccc(NC(=O)c3cccc(F)c3)cc2OC[C@H](C)N(C)C[C@H]1C | -52 | 38* | 2 | -36
COc1ccc(S(=O)(=O)Nc2ccc3c(c2)C(=O)N([C@@H](C)CO)C[C@H](C)[C@H](CN(C)C(=O)NC2CCCCC2)OCCCC[C@@H](C)O3)cc1 | -88* | -1 | x | 30
O=C(O)CCCCCC(=O)N/N=C/c1cccnc1Br | x | x | 0 | x
C[C@H](CO)N1C[C@H](C)[C@@H](CN(C)Cc2ccc(C(=O)Nc3ccccc3N)cc2)Oc2ccc(NC(=O)Nc3ccc(C(F)(F)F)cc3)cc2C1=O | -90* | -1 | 0 | -206
Nc1cc(N)nc(SCC(=O)c2ccc(F)cc2)n1 | x | x | 3 | x
CC(C)CC#Cc1ccc([C@H]2[C@@H](CO)N3C(=O)CN(C(=O)Cc4ccccc4)C[C@H]23)cc1 | -85* | 0 | x | x
Cc1ccccc1-c1nc(S(=O)(=O)c2ccc(Cl)cc2)c(NCC2CCCO2)o1 (stereo unspecified) | x | x | 0 | x
COc1ccc2c3c(n(C)c2c1)[C@@H](CO)N(Cc1ccccc1OC)CC31CCN(CC2CC2)CC1 | -91* | x | x | x
O=C(O)CC(c1ccc(F)cc1)c1ccco1 (stereo unspecified) | x | x | 0 | x
Cc1ccc(S(=O)(=O)N(C)C[C@@H]2OCCCC[C@H](C)Oc3ccc(NC(=O)Nc4cccc5ccccc45)cc3C(=O)N([C@H](C)CO)C[C@H]2C)cc1 | -82* | 1 | 1 | x
C[C@@H]1CN([C@H](C)CO)C(=O)c2cc(NC(=O)Cc3ccccc3)ccc2O[C@@H]1CN(C)Cc1ccc(C(=O)Nc2ccccc2N)cc1 | -85* | 2 | x | 73
